Rows were chosen to be rich in hits. Some 3.6% of all compounds tested hit in one or more screens of this group.
Yeast growth inh: reduces growth of yeast BB579 in restrictive medium; S. cerevisiae BB579 growth, OD615, 48 h; inhibition, % at 10 µM; hit rate 0.51% among 140,000; AID 804;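 active = inhibition above a set limit, 3 SD over the mean compound inhibition, cut at about 44% in these data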
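test system = yeast BB579 (DeaD) | buffer or medium = restrictive CSMM-D medium | doses = single compound dose of 10 µM, 0.25% DMSO final | times = 4 h preincubation and 48 h exposure at 30 °C | technique = culture absorbance at 615 nm | benchmarks = amphotericin B 10 µg/mL, positive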
Yeast lifespan up: yeast lifespan extension; S. cerevisiae growth with nicotinamide, OD615; deaD strain in restrictive glucose medium; inhibition of the nicotinamide effect, % at 10 µM; hit rate 0.68% among 130,000; AID 775;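 active = inhibition above a set limit, placed 3 SD over the median of all compounds, cut at about 26% in these data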
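Material: Modified budding yeast, DeaD strain | Medium: Restrictive glucose medium | Probe or stimulus: 1.5 mM nicotinamide | Dosing: Single dose 10 µM compound, 0.25% DMSO | Times: 48 h at 30 °C | Technique: OD615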
Phagocytosis inh: macrophage phagocytosis inhibition; AID 1029; inhibition, % at 5 µM; J774A.1 macrophage IgG-bead phagocytosis, imaging; hit rate 0.07% among 110,000;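 active = inhibition above the mean of the plate negative controls plus 5 SD, cut at about 13% in these data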;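 also: phagocytic index as fraction of beads internalized from green versus red external bead signal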
RAM network inh: blocks the yeast RAM network; S. cerevisiae dse1pr::URA3 reporter, 5-FOA growth OD615, 2 d; analog-sensitive cbk1-as2 kinase mutant strain; inhibition, % at 50 µM; hit rate 1.8% among 190,000;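 active = inhibition above a set limit, 3 SD over mean compound inhibition, cut at about 8.4% in these data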;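 also: inhibition rescues growth on 5-FOA so higher OD means more RAM inhibition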
Measles CPE: protection of cells from measles virus | protection (pct of control), % at 4 µM | Measles virus-infected cells, CPE protection, absorbance | hit rate 1.5% among 140,000 | AID 841; in the data active = protection mostly above about 24%, no sharp cut-off; inactive = mostly below about 26%
RAM efflux-def: RAM network inhibitors in efflux-deficient yeast; shares compounds with RAM network inh; S. cerevisiae efflux-deficient reporter strain, 5-FOA growth OD615, 2 days; max inhibition, %; 1,200 tested, under 10 active; AID 1305; call rule not given here
Large screens that a line does not name were inactive (follow-up assays come after a bar, where shown).

CC1=CC(C)(C)n2c(O)c(N=NC(N)=S)c3cccc1c32	RAM network inh 13 | RAM efflux-def inactive
CCN(Cc1ccccc1)c1ccc(/C=N/NS(=O)(=O)c2cccc([N+](=O)[O-])c2)cc1	RAM network inh 14 | RAM efflux-def inactive
O=C(CCc1ccc(S(=O)(=O)N2CCOCC2)cc1)Nc1nc(COc2ccccc2)cs1	none
Cc1ccccc1N=Nc1c(C)[nH]n(-c2ccccc2)c1=O	none (no result: Yeast growth inh, Yeast lifespan up, Phagocytosis inh, Measles CPE)
O=C(COc1cccc(F)c1)N1c2ccccc2Sc2ccccc21	RAM network inh 15 | RAM efflux-def inactive
Cc1nc(-c2ccc(C(=O)Nc3cccc(Br)c3)cc2)cs1	none (no result: Yeast growth inh, Yeast lifespan up, Phagocytosis inh, Measles CPE)
CCCC1S/C(=N/N=C/c2ccc(C)cc2)N(Cc2ccc(OC)cc2)C1=O (stereo not given)	RAM network inh 12 | RAM efflux-def inactive
N#Cc1nc(Cc2ccccc2)oc1N1CCC(Cc2ccccc2)CC1	RAM network inh 13 | RAM efflux-def inactive
O=C(/C=N/O)NCc1cccnc1	none
CCc1ccccc1N1CCN(S(=O)(=O)c2cc(OC)ccc2OC)CC1	RAM network inh 13 | RAM efflux-def inactive
COc1ccc(CNC(=O)C2CCCN(c3nccc(C)n3)C2)cc1 (stereo not given)	none (no result: Yeast lifespan up, Phagocytosis inh)
COc1ccc(C(=O)/C=C/c2ccc(OC)c(COc3ccc(F)cc3)c2)cc1	RAM network inh 18 | RAM efflux-def inactive
CCc1cccc(CC)c1NC(=O)CN1C2CCCC1CC(NC(=O)Nc1cccc(OC)c1)C2 (stereo not given)	none (no result: Yeast growth inh, Yeast lifespan up, Phagocytosis inh, Measles CPE)
COc1ccc(C)cc1S(=O)(=O)N(CC(=O)NCc1ccc(Cl)cc1)Cc1ccccc1	RAM network inh 12 | RAM efflux-def inactive
COc1ccc(S(=O)(=O)N(Cc2ccccc2)Cc2nc(-c3ccccc3)no2)cc1	RAM network inh 11 | RAM efflux-def inactive
CCC(=O)NC(=S)Nc1cccc(Cl)c1N1CCCCC1	none
COc1ccc(/C=C/C(=O)c2ccc(OC)cc2OC)c(OC)c1	RAM network inh 14 (no result: Yeast growth inh, Yeast lifespan up, Phagocytosis inh, Measles CPE) | RAM efflux-def inactive
Cc1ccc(/C=N/N2CCN(c3ccc(Cl)cc3)CC2)o1	none (no result: Phagocytosis inh)
COc1cc(C2C(C(C)=O)=C(O)C(=O)N2CCc2c[nH]c3ccccc23)ccc1O (stereo not given)	none
O=c1[nH]c(CN2CCN(S(=O)(=O)c3cccs3)CC2)nc2c(Br)cc(Br)cc12	none (no result: Yeast growth inh, Yeast lifespan up, Phagocytosis inh, Measles CPE)
Cc1ccc2c(c1)c1c3n2CCN(C(=O)C2CC2)C3CCC1 (stereo not given)	none (no result: Phagocytosis inh)
CCOC(=O)C1=NN(c2ccccc2C)C2=NC(C)=C(C(=O)OC)C(c3cccs3)N12 (stereo not given)	none (no result: Yeast lifespan up, Phagocytosis inh)
COc1ccc(C(=O)N/C(=C\c2ccc3c(c2)OCO3)C(=O)NCCc2nc3ccccc3[nH]2)cc1	none (no result: Phagocytosis inh)
COc1ccc(C(=O)OCC(=O)Nc2cc(C)c(C)cc2[N+](=O)[O-])cc1	none
CNc1ccc(S(=O)(=O)NCC(=O)OCC(=O)Nc2cccc(Cl)c2Cl)cc1[N+](=O)[O-]	none
CCCCOc1ccc(C(=O)N/C(=C\c2cccc([N+](=O)[O-])c2)C(=O)OCCC)cc1	none
N#Cc1nc(Cc2cccc3ccccc23)oc1N1CCCCC1	RAM network inh 12 | RAM efflux-def inactive
CC(C(=O)OCc1nnc(-c2ccccc2)o1)N1C(=O)C2CCCCC2C1=O (stereo not given)	none (no result: Yeast growth inh, Yeast lifespan up, Phagocytosis inh, Measles CPE)
N#CC(C#N)=c1ccc2c(c1)N1C3=C(CCCC3)CC3CCCCC31N=2 (stereo not given)	none
CCc1ccc(OCCOCC(O)CNC(C)CC)cc1 (stereo not given)	none
CC(C)Cn1c(N)c(-c2nc(C(C)C)c(C(=O)c3ccccc3F)s2)c(=O)n(C)c1=O	RAM network inh 12 (no result: Yeast growth inh, Yeast lifespan up, Phagocytosis inh, Measles CPE) | RAM efflux-def inactive
O=C(CCC1CCCCC1)Nc1ccccc1-c1ccccc1	RAM network inh 25 | RAM efflux-def inactive
COCCCN1C(=O)c2[nH]nc(-c3ccccc3O)c2C1c1ccc(Cl)cc1 (stereo not given)	none
Cn1c(=O)cc(OCCCC(=O)NCc2ccc(F)cc2Cl)c2ccccc21	RAM network inh 16 (no result: Yeast growth inh, Yeast lifespan up, Phagocytosis inh, Measles CPE) | RAM efflux-def inactive
C=CCn1c(C)cc(C(=O)COC(=O)/C=C/c2cccc(OC)c2)c1C	RAM network inh 20 (no result: Yeast growth inh, Yeast lifespan up, Phagocytosis inh, Measles CPE) | RAM efflux-def inactive
CC(C)(C)c1nnc(NC(=O)c2cccnc2)s1	none (no result: Yeast growth inh, Yeast lifespan up, Phagocytosis inh, Measles CPE)
CCCCN(CCCC)C1=Nc2ccccc2N/C1=C(/C#N)C(=O)OCC	RAM network inh 16 | RAM efflux-def inactive
Cc1ccccc1NC(=S)NCCC(c1ccccc1)c1ccccc1	RAM network inh 12 | RAM efflux-def inactive
CC(Oc1ccc(-c2ccccc2)c(F)c1)c1ccn(S(=O)(=O)c2ccc(Br)cc2)n1 (stereo not given)	RAM network inh 12 (no result: Phagocytosis inh) | RAM efflux-def inactive
COC(=O)C(C)(C)ONC(=O)Nc1ccccc1[N+](=O)[O-]	none (no result: Yeast growth inh, Yeast lifespan up, Phagocytosis inh, Measles CPE)
Cc1c(OCc2ccccc2)cccc1OCc1ccccc1	none (no result: Phagocytosis inh)
CCCCc1ccc(-c2csc(/C(C#N)=C\c3ccc(C)o3)n2)cc1	RAM network inh 14 | RAM efflux-def inactive
CCOC(=O)C1=NN(c2ccccc2C)C2=NC(C)=C(C(=O)OC)C(c3cccc(OC)c3)N12 (stereo not given)	RAM network inh 23 | RAM efflux-def inactive
Cn1c(=O)oc2cc(S(=O)(=O)Nc3cccc(F)c3)ccc21	none (no result: Phagocytosis inh)
CCCCOc1ccccc1NC(=O)c1scc2c1OCCO2	RAM network inh 13 (no result: Yeast growth inh, Yeast lifespan up, Phagocytosis inh, Measles CPE) | RAM efflux-def inactive
COc1ccccc1-c1nc(C#N)c(N2CCC(Cc3ccccc3)CC2)o1	RAM network inh 13 | RAM efflux-def inactive
N#CCCCSc1nnc(-c2ccc(Cl)cc2)n1-c1ccccc1	RAM network inh 15 | RAM efflux-def inactive
CCSC1=N/C(=C\c2ccc(-c3ccccc3[N+](=O)[O-])o2)C(=O)S1	RAM network inh 14 (no result: Phagocytosis inh) | RAM efflux-def inactive
O=C(CCc1ccccc1)Nc1ncn[nH]1	none (no result: Phagocytosis inh)
CCCSC1=N/C(=C\c2ccc([N+](=O)[O-])o2)C(=O)S1	none (no result: Yeast growth inh, Yeast lifespan up, Phagocytosis inh, Measles CPE)
COc1ccc(OC)c(/C=C/C(=O)c2ccc(Cl)cc2)c1	RAM network inh 13 | RAM efflux-def inactive
S=C(NCCC(c1ccccc1)c1ccccc1)Nc1cccc(Cl)c1	RAM network inh 14 (no result: Phagocytosis inh) | RAM efflux-def inactive
COc1ccc2cc(C(N)=O)c(=Nc3ccccc3)oc2c1	none (no result: Yeast growth inh, Yeast lifespan up, Phagocytosis inh, Measles CPE)
C=CCn1c(SCc2csc(C)n2)nc2sc3c(c2c1=O)CCC(C)C3 (stereo not given)	RAM network inh 15 (no result: Yeast lifespan up, Phagocytosis inh) | RAM efflux-def inactive
CCSc1nc(CC)c2c(c1C#N)CCCC2	none
Cn1c(=O)cc(OCCCC(=O)NCc2ccccn2)c2ccccc21	none
COc1ccc(CNc2oc(Cc3cccc4ccccc34)nc2C#N)cc1	RAM network inh 13 | RAM efflux-def inactive
N#C/C(=C\C1=C(N2CCOCC2)C(=C/c2cccc([N+](=O)[O-])c2)/CC1)C(=O)Nc1ccccc1F	RAM network inh 11 | RAM efflux-def inactive
CON/C=C(\C=Nc1ccc(C(F)(F)F)cc1)c1ncc(C(F)(F)F)cc1Cl	RAM network inh 13 (no result: Phagocytosis inh) | RAM efflux-def inactive
